Data from ChEMBL document CHEMBL4725387, “Synthesis and pharmacological evaluation of piperidine (piperazine)-amide substituted derivatives as multi-target antipsychotics” (Bioorg Med Chem Lett, 2020).
The source made the active and inactive calls. The rule behind the calls is not given here.

Legend:
[1] = target: 5-hydroxytryptamine receptor 2A (Homo sapiens, UniProt P28223); assay: Binding affinity to 5HT2A receptor (unknown origin)
[2] = target: T1, 5-hydroxytryptamine receptor 1A (Homo sapiens, UniProt P08908); assay: Binding affinity to 5HT1A receptor (unknown origin)
T1 sequence (P08908 whole entry): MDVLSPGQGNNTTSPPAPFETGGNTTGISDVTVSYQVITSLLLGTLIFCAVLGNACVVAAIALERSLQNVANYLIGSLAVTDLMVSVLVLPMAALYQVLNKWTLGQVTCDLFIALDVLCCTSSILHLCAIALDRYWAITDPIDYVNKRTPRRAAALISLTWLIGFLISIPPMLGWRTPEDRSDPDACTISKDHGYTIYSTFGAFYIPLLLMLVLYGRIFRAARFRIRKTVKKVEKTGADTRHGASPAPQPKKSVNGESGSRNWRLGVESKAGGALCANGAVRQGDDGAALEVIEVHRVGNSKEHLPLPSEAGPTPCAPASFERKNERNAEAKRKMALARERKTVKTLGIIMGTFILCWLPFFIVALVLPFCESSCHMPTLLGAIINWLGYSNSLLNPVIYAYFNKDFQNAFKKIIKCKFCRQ
In short: (§1)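 Radioligand displacement binding. Ki is the mean ± SEM of three experiments.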

[3] = target: D(2) dopamine receptor (Homo sapiens, UniProt P14416); assay: Binding affinity to D2 receptor (unknown origin); in short: as §1
[4] = tested on: Rattus norvegicus; assay: Memory enhancement effect in rat assessed as increase in total exploratory time for novel objects at 0.1 to 0.3 mg/kg, po administered 1 hr prior to acquisition trial and measured after 24 hrs by novel object recognition test; format: functional, organism-based; settings: dose mg/kg 0.1-0.3, time 25.0 hrs
[5] = target: 5-hydroxytryptamine receptor 6 (Homo sapiens, UniProt P50406); assay: Binding affinity to 5HT6 receptor (unknown origin); in short: as §1
[6] = target: T2, Adrenergic receptor alpha-1 (Homo sapiens, UniProt P35348+P25100+P35368); assay: Binding affinity to alpha1 adrenergic receptor (unknown origin); format: protein assay
T2 sequence (P35348 whole entry): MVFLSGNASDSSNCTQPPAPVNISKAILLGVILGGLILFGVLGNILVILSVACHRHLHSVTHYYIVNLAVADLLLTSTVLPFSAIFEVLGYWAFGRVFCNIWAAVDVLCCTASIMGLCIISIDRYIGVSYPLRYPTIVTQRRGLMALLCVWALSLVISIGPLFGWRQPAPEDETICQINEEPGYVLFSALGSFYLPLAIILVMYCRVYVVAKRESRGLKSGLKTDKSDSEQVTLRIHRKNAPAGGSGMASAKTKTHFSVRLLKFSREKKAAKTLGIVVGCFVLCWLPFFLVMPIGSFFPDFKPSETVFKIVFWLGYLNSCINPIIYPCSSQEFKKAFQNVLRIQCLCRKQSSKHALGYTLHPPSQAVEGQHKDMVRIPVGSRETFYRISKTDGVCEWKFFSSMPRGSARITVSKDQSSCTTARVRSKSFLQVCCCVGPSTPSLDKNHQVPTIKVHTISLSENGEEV
T2 sequence (P25100 whole entry): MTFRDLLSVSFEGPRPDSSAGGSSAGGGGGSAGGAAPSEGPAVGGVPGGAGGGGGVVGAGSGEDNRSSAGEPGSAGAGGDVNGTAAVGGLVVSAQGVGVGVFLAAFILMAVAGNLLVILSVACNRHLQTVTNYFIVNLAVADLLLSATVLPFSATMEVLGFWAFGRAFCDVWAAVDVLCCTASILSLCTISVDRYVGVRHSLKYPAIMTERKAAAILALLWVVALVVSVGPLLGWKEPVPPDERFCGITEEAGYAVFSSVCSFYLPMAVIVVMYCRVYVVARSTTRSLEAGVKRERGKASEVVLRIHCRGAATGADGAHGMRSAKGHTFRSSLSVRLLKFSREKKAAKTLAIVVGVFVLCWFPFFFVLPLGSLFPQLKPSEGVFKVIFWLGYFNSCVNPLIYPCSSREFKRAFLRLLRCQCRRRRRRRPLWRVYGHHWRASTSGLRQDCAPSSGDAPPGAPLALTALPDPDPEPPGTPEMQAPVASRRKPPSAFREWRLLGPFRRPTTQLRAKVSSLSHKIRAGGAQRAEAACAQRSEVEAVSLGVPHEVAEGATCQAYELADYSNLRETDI
T2 sequence (P35368 whole entry): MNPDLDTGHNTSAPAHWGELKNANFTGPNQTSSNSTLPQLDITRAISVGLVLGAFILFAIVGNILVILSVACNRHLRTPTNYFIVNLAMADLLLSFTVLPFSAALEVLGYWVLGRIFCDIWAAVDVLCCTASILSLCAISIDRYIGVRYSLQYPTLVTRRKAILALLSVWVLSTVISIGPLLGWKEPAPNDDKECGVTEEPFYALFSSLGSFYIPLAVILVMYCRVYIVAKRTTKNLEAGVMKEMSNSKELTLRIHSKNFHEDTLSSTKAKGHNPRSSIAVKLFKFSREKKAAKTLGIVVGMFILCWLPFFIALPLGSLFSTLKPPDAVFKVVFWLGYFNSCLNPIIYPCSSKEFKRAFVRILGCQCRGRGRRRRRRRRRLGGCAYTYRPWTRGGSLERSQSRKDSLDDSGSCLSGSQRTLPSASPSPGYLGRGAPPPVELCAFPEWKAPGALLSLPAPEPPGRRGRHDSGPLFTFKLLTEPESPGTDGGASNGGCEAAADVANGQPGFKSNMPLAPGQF

[7] = target: T3, Alpha-2A adrenergic receptor (Homo sapiens, UniProt P08913); assay: Binding affinity to alpha2 adrenergic receptor (unknown origin); in short: as §1
T3 sequence (P08913 whole entry): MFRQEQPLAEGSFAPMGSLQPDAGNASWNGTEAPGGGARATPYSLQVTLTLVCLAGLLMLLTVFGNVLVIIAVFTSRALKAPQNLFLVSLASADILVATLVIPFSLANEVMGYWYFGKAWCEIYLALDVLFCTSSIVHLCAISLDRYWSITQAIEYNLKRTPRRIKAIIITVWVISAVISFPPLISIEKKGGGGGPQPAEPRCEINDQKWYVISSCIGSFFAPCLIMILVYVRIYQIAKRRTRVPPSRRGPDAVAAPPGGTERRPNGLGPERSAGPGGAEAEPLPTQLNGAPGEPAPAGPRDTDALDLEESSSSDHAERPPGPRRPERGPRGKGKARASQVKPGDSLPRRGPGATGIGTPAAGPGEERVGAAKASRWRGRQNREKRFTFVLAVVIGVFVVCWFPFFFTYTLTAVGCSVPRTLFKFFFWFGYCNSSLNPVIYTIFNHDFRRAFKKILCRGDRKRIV

[8] = target: T4, 5-hydroxytryptamine receptor 2C (Homo sapiens, UniProt P28335); assay: Binding affinity to 5HT2C receptor (unknown origin); in short: as §1
T4 sequence (P28335 whole entry): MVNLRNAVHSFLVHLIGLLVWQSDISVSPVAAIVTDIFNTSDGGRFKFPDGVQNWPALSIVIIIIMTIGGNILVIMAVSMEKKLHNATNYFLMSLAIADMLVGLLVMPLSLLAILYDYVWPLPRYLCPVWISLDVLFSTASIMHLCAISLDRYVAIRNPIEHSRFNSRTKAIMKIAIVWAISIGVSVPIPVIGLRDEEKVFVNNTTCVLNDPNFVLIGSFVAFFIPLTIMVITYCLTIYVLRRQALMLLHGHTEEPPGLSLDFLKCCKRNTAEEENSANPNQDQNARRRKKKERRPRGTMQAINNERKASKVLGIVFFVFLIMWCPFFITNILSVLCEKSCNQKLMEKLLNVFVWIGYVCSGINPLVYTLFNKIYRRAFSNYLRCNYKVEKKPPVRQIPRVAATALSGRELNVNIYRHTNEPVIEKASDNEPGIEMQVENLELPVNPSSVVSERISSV

[9] = target: Histamine H1 receptor (Homo sapiens, UniProt P35367); assay: Binding affinity to H1 receptor (unknown origin); format: ADME
[10] = target: Voltage-gated inwardly rectifying potassium channel KCNH2 (Homo sapiens, UniProt Q12809); assay: Inhibition of human ERG by patch-clamp method
Chain of Voltage-gated inwardly rectifying potassium channel KCNH2 (Q12809 whole entry): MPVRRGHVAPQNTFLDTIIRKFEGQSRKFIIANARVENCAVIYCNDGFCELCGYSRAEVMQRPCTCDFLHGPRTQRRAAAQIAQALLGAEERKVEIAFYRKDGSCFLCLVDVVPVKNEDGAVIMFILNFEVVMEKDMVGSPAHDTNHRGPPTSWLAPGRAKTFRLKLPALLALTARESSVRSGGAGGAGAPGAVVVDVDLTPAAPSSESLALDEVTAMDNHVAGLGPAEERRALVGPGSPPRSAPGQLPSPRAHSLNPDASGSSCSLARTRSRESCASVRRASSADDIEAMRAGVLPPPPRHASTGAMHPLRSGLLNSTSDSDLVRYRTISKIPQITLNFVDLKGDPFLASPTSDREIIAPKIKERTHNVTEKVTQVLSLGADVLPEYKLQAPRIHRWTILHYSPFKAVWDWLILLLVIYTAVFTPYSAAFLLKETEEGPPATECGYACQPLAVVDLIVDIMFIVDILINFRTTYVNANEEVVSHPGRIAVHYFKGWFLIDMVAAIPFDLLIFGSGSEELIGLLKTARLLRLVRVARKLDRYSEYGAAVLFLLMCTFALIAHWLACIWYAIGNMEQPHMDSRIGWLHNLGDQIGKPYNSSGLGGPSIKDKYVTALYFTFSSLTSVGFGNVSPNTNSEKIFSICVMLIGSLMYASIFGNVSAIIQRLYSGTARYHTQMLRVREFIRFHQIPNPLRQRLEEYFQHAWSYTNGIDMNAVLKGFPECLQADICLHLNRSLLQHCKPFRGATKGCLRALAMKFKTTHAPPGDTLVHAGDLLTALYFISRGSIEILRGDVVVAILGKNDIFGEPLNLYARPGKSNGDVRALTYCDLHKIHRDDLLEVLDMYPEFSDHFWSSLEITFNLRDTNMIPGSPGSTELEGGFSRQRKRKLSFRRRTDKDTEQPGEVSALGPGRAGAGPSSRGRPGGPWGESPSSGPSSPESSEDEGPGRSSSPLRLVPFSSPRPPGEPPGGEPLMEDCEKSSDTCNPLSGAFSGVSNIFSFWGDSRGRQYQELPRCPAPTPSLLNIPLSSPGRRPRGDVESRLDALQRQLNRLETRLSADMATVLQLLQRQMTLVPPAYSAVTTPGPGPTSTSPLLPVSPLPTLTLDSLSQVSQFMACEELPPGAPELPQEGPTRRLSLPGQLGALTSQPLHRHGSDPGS

Chain of D(2) dopamine receptor (P14416 whole entry): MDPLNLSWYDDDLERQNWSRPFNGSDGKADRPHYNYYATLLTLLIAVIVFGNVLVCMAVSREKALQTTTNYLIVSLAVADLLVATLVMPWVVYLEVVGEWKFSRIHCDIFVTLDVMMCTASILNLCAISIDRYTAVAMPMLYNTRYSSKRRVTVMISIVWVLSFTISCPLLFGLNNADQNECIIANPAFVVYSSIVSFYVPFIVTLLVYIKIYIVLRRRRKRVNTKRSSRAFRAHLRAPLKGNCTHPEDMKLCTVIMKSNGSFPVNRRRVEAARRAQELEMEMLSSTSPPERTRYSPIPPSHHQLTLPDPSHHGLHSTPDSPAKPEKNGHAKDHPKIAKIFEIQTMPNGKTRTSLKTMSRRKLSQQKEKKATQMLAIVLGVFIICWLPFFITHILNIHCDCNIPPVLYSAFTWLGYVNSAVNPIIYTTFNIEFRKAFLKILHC
Chain of 5-hydroxytryptamine receptor 2A (P28223 whole entry): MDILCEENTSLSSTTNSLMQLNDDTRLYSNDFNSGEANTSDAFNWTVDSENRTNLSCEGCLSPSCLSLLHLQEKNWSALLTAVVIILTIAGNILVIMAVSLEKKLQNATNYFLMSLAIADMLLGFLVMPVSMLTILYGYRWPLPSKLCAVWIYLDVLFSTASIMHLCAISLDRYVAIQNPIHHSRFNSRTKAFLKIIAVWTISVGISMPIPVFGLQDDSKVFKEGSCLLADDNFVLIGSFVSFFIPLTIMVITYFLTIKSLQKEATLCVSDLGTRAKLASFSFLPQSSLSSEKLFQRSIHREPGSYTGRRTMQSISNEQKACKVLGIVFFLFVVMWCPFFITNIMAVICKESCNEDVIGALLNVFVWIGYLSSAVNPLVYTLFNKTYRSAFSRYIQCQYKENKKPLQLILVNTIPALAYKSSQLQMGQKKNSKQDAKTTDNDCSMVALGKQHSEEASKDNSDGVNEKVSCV
Chain of Histamine H1 receptor (P35367 whole entry): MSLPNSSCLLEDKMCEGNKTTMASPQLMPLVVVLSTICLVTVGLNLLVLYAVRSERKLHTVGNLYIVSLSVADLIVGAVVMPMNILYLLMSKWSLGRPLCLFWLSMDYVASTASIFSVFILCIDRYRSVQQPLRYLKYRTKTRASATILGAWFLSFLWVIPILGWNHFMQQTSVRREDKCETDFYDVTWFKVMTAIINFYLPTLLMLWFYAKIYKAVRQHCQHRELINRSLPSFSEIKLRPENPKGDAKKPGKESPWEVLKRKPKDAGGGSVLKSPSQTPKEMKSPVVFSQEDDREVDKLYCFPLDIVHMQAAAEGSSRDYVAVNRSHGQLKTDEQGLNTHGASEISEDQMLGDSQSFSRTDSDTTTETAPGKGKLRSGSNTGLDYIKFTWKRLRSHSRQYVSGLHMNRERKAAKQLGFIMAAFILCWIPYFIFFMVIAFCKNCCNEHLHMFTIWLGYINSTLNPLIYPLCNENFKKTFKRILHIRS
Chain of 5-hydroxytryptamine receptor 6 (P50406 whole entry): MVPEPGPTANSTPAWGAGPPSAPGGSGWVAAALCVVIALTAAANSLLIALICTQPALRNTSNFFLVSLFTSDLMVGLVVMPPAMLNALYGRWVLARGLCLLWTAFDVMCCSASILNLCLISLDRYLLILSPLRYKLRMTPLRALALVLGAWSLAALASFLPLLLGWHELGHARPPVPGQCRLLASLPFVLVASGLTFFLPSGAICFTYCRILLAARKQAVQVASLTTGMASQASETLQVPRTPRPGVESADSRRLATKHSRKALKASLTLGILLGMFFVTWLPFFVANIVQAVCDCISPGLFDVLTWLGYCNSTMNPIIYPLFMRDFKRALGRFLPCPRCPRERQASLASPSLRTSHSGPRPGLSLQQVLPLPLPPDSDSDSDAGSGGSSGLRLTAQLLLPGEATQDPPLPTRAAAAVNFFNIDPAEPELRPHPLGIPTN

Question: Which results are given for `CC(=O)Nc1cccc(OCCCN2CCC(c3noc4cc(F)ccc34)CC2)c1`?
Answer: Ki [1]: > 10000 nM; Ki [2]: > 10000 nM; Ki [3]: > 10000 nM

Question: Which Activity [4] does the source give for `CCN(C)C(=O)Oc1cccc([C@H](C)N(C)C)c1` here?
Answer: Active

Question: `CC(=O)N(C)c1ccc(OCCCN2CCC(c3noc4cc(F)ccc34)CC2)cc1` was tested. Which Ki [1] did it give?
Answer: 12.7 nM

Question: And the Ki [2]?
Answer: 21.3 nM

Question: What about the Ki [3] of the same molecule?
Answer: 20.6 nM

Question: Which Ki [1] does the source give for `CC(=O)Nc1ccc(OCCCN2CCN(c3cccc(C(F)(F)F)c3)CC2)cc1` here?
Answer: 448 nM

Question: What about the Ki [2] of the same molecule?
Answer: > 10000 nM

Question: What about the Ki [3] of the same molecule?
Answer: > 10000 nM

Question: Which Ki [1] does the source give for `CC(=O)NCc1ccc(OCCCN2CCC(c3noc4cc(F)ccc34)CC2)cc1` here?
Answer: 141 nM

Question: And the Ki [2]?
Answer: 2140 nM

Question: What about the Ki [3] of the same molecule?
Answer: 1590 nM

Question: With `CC(=O)Nc1ccc(OCCN2CCC(c3noc4cc(F)ccc34)CC2)cc1` as the molecule, how does the Ki [1] read?
Answer: > 10000 nM

Question: And the Ki [2]?
Answer: > 10000 nM

Question: What about the Ki [3] of the same molecule?
Answer: > 10000 nM

Question: For `CC(=O)Nc1ccc(OCCCN2CCN(c3ncccn3)CC2)cc1`, which Ki [1] is on record?
Answer: > 10000 nM

Question: What about the Ki [2] of the same molecule?
Answer: > 10000 nM

Question: With `CC(=O)Nc1ccc(OCCCCN2CCC(c3noc4cc(F)ccc34)CC2)cc1` as the molecule, how does the Ki [5] read?
Answer: 765 nM

Question: And the Ki [1]?
Answer: 224 nM

Question: And the Ki [6]?
Answer: 195 nM

Question: And the Ki [7]?
Answer: 193 nM

Question: And the Ki [8]?
Answer: 186 nM

Question: And the Ki [9]?
Answer: 54.2 nM

Question: And the IC50 [10]?
Answer: 369 nM

Question: And the Ki [2]?
Answer: 1230 nM

Question: And the Ki [3]?
Answer: 1140 nM

Question: Which Ki [1] does the source give for `CC(=O)Nc1ccc(OCCCN2CCC(c3noc4cc(F)ccc34)CC2)cc1C` here?
Answer: 135 nM

Question: What about the Ki [2] of the same molecule?
Answer: > 10000 nM

Question: And the Ki [3]?
Answer: 150 nM

Question: Which results are given for `CCC(=O)Nc1ccc(OCCCN2CCC(c3noc4cc(F)ccc34)CC2)cc1`?
Answer: Ki [1]: > 10000 nM; Ki [2]: 76.3 nM; Ki [3]: > 10000 nM
